In PMC10438863 (Journal of Enzyme Inhibition and Medicinal Chemistry, 2023):

Columns and labels:
K562 cell line = assay: CCK-8 antiproliferative assay, K562; format: cell-based; details: for inhibition at 0.1 µM / inhibition at 1 µM / IC50: Homo sapiens, K562, 72 h; for inhibition at 0.1 µM / inhibition at 1 µM: read-out: Inhibition rate (%); for IC50: read-out: IC50 (µM) K562; for fold decrease in antiproliferative activities of K562 cell lines: relative to 12d
Procedure, shortened: (§1)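 Cells were grown in RPMI-1640 with 10% FBS at 37 °C in 5% CO2. About 3.5 × 10^3 cells/well were seeded, grown 24 h, then given test compound at several concentrations for 72 h in triplicate wells. CCK-8 was added for 2–3 h and OD read at 450 nm to give inhibition rate or IC50. K562 screen: mean of ≥2 independent experiments. Five-line panel: mean ± SD of three.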

A549 = assay: CCK-8 antiproliferative assay, A549; format: cell-based; details: Homo sapiens, A549, 72 h, read-out: IC50 (µM) A549
Procedure, shortened: as §1

H22 = assay: CCK-8 antiproliferative assay, H22; format: cell-based, mouse; details: Mus musculus, H22, 72 h, read-out: IC50 (µM) H22
Procedure, shortened: as §1

normal cell line HFL-1 = assay: CCK-8 assay, normal cell line HFL-1; format: cell-based; details: Homo sapiens, HFL1, 72 h, read-out: IC50 (µM) HFL-1
Procedure, shortened: as §1

Hela = assay: CCK-8 antiproliferative assay, Hela; format: cell-based; details: Homo sapiens, HeLa, 72 h, read-out: IC50 (µM) Hela
Procedure, shortened: as §1

SMILES | inhibition at 0.1 µM (K562 cell line) [%] | inhibition at 1 µM (K562 cell line) [%] | IC50 (K562 cell line) [µM] | IC50 (A549) [µM] | IC50 (H22) [µM] | IC50 (normal cell line HFL-1) [µM] | IC50 (Hela) [µM] | fold decrease in antiproliferative activities of K562 cell lines (K562 cell line)
COc1cc(CC2Cc3cc(OC)c(OC)c(OC)c3C2)cc(OC)c1OC (centres unmarked) [Compound 12c, 4,5,6-trimethoxy-2–(3,4,5-trimethoxybenzyl)-2,3-dihydro-1H-indene] | 6.96 | 9.48 |  |  |  |  |  | 
COc1cc2c(c(OC)c1OC)CC(Cc1ccc(N)c(C)c1)C2 (centres unmarked) [Compound 12h, 2-methyl-4-((4,5,6-trimethoxy-2,3-dihydro-1H-inden-2-yl)methyl)aniline] | 2.25 | 79.8 |  |  |  |  |  | 
COc1cc2c(c(OC)c1OC)CC(Cc1ccc(C)c(F)c1)C2 (centres unmarked) [Compound 12f, 2–(3-fluoro-4-methylbenzyl)-4,5,6-trimethoxy-2,3-dihydro-1H-indene] | 6.65 | 72 |  |  |  |  |  | 
COc1ccc(CC2Cc3c(cc(OC)c(OC)c3OC)O2)cc1O (centres unmarked) [Compound 15c, 2-methoxy-5-((4,5,6-trimethoxy-2,3-dihydrobenzofuran-2-yl)methyl)phenol] | 52.1 | 87.5 | 0.1 ± 0.007 | 0.341 ± 0.064 | 0.114 ± 0.023 | 3.58 ± 0.548 | 0.309 ± 0.032 | 
COc1cc2c(c(OC)c1OC)CC(Cc1ccccc1)C2 (centres unmarked) [Compound 12l, 2-benzyl-4,5,6-trimethoxy-2,3-dihydro-1H-indene] | 1.03 | 7.29 |  |  |  |  |  | 
COc1ccc(CC2Cc3cc(OC)c(OC)c(OC)c3C2)cc1OC (centres unmarked) [Compound 12b, 2–(3,4-dimethoxybenzyl)-4,5,6-trimethoxy-2,3-dihydro-1H-indene] | 5.8 | 15.2 |  |  |  |  |  | 
COc1cc2c(c(OC)c1OC)CC(Cc1ccc3cc[nH]c3c1)C2 (centres unmarked) [Compound 12u, 6-((4,5,6-trimethoxy-2,3-dihydro-1H-inden-2-yl)methyl)-1H-indole] | 10.8 | 83.9 |  |  |  |  |  | 
COc1cc2c(c(OC)c1OC)CC(Cc1ccc3ccn(C)c3c1)C2 (centres unmarked) [Compound 12x, 1-methyl-6-((4,5,6-trimethoxy-2,3-dihydro-1H-inden-2-yl)methyl)-1H-indole] | 12.5 | 74.9 |  |  |  |  |  | 
COc1cc2c(c(OC)c1OC)CC(Cc1ccc3c(c1)CCO3)C2 (centres unmarked) [Compound 12q, 5-((4,5,6-trimethoxy-2,3-dihydro-1H-inden-2-yl)methyl)-2,3-dihydrobenzofuran] | 83.6 | 91.9 | 0.079 ± 0.009 | 0.22 ± 0.015 | 0.104 ± 0.004 | 0.398 ± 0.023 | 0.183 ± 0.009 | 
COc1cc2c(c(OC)c1OC)CC(Cc1ccc(O)cc1)C2 (centres unmarked) [Compound 12m, 4-((4,5,6-trimethoxy-2,3-dihydro-1H-inden-2-yl)methyl)phenol] | 2.9 | 16.4 |  |  |  |  |  | 
COc1ccc(CC2Cc3cc(OC)c(OC)c(OC)c3C2)cc1N (centres unmarked) [Compound 12j, 2-methoxy-5-((4,5,6-trimethoxy-2,3-dihydro-1H-inden-2-yl)methyl)aniline] | 68.7 | 86.6 | 0.068 ± 0.006 | 0.212 ± 0.013 | 0.093 ± 0.005 | 0.59 ± 0.062 | 0.136 ± 0.011 | 
COc1ccc(CC2Cc3cc(OC)c(OC)c(OC)c3C2)cc1 (centres unmarked) [Compound 12a, 4,5,6-trimethoxy-2–(4-methoxybenzyl)-2,3-dihydro-1H-indene] | 5.71 | 72.4 |  |  |  |  |  | 
COc1ccc(CC2Cc3cc(OC)c(OC)c(OC)c3C2=O)cc1O (centres unmarked) [Compound 15d, 2–(3-hydroxy-4-methoxybenzyl)-5,6,7-trimethoxy-2,3-dihydro-1H-inden-1-one] | 39 | 63 | 0.774 ± 0.051 | 2.95 ± 0.154 | 1.13 ± 0.058 | 6.96 ± 0.843 | 3.41 ± 0.186 | 
COc1cc2c(c(OC)c1OC)CC(Cc1ccc(C)c(C)c1)C2 (centres unmarked) [Compound 12i, 2–(3,4-dimethylbenzyl)-4,5,6-trimethoxy-2,3-dihydro-1H-indene] | 3 | 66 |  |  |  |  |  | 
COc1cc2c(c(OC)c1OC)CC(Cc1ccc(F)c(F)c1)C2 (centres unmarked) [Compound 12g, 2–(3,4-difluorobenzyl)-4,5,6-trimethoxy-2,3-dihydro-1H-indene] | 4.71 | 7.74 |  |  |  |  |  | 
COc1cc2c(c(OC)c1OC)CC(Cc1ccc(N)cc1)C2 (centres unmarked) [Compound 12n, 4-((4,5,6-trimethoxy-2,3-dihydro-1H-inden-2-yl)methyl)aniline] | 5.81 | 78.8 |  |  |  |  |  | 
COc1cc2c(c(OC)c1OC)CC(Cc1ccc3[nH]ccc3c1)C2 (centres unmarked) [Compound 12t, 5-((4,5,6-trimethoxy-2,3-dihydro-1H-inden-2-yl)methyl)-1H-indole] | 50.4 | 88.6 | 0.176 ± 0.024 | 0.277 ± 0.029 | 0.254 ± 0.02 | 0.552 ± 0.075 | 0.284 ± 0.014 | 
COc1ccc(CC2Cc3cc(OC)c(OC)c(OC)c3C2)cn1 (centres unmarked) [Compound 12k, 2-methoxy-5-((4,5,6-trimethoxy-2,3-dihydro-1H-inden-2-yl)methyl)pyridine] | 4.12 | 13.9 |  |  |  |  |  | 
COc1cc2c(c(OC)c1OC)CC(Cc1ccc3c(ccn3C)c1)C2 (centres unmarked) [Compound 12w, 1-methyl-5-((4,5,6-trimethoxy-2,3-dihydro-1H-inden-2-yl)methyl)-1H-indole] | 10 | 85.8 |  |  |  |  |  | 
COc1ccc(CC2Cc3cc(OC)c(OC)cc3C2)cc1O [Compound 15a, 5-((5,6-dimethoxy-2,3-dihydro-1H-inden-2-yl)methyl)-2-methoxyphenol] | 45.6 | 81.5 | 0.192 ± 0.013 | 0.753 ± 0.04 | 0.307 ± 0.015 | 5 ± 0.306 | 0.317 ± 0.027 | about 7 fold
COc1ccc(CC2Cc3cc(O)c(OC)cc3C2)cc1O (centres unmarked) [Compound 15b, 2–(3-hydroxy-4-methoxybenzyl)-6-methoxy-2,3-dihydro-1H-inden-5-ol] | 31.4 | 89.2 | 0.425 ± 0.027 | 2.01 ± 0.117 | 0.575 ± 0.041 | 11.3 ± 1.4 | 3.17 ± 0.108 | ~15 fold
COc1cc2c(c(OC)c1OC)CC(Cc1ccc(C(F)(F)F)cc1)C2 (centres unmarked) [Compound 12p, 4,5,6-trimethoxy-2–(4-(trifluoromethyl)benzyl)-2,3-dihydro-1H-indene] | 12.6 | 15.4 |  |  |  |  |  | 
COc1cc2c(c(OC)c1OC)CC(Cc1cccc3[nH]ccc13)C2 (centres unmarked) [Compound 12s, 4-((4,5,6-trimethoxy-2,3-dihydro-1H-inden-2-yl)methyl)-1H-indole] | 9.67 | 67.1 |  |  |  |  |  | 
COc1cc2c(c(OC)c1OC)CC(Cc1ccc(N(C)C)cc1)C2 (centres unmarked) [Compound 12o, N,N-dimethyl-4-((4,5,6-trimethoxy-2,3-dihydro-1H-inden-2-yl)methyl)aniline] | 5.65 | 6.97 |  |  |  |  |  | 
COc1ccc(CC2Cc3cc(OC)c(OC)c(OC)c3C2)cc1F (centres unmarked) [Compound 12e, 2–(3-fluoro-4-methoxybenzyl)-4,5,6-trimethoxy-2,3-dihydro-1H-indene] | 10.2 | 67 |  |  |  |  |  | 
COc1cc2c(c(OC)c1OC)CC(Cc1cccc3c1ccn3C)C2 (centres unmarked) [Compound 12v, 1-methyl-4-((4,5,6-trimethoxy-2,3-dihydro-1H-inden-2-yl)methyl)-1H-indole] | 5.02 | 28.5 |  |  |  |  |  | 
